Converted amounts (≈) assume the structure as drawn. Some results are limits rather than exact numbers.

The test system of data set [1] is Leishmania donovani. As to the kind of experiment: Antileishmanial activity against Leishmania donovani MHOM/IN/1983/AG83 promastigotes after 4 hrs by MTT assay. As to conditions: MHOM/IN/1983/AG83, 4 h. The format is functional, organism-based. The method in brief:
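AG83 promastigotes kept at 22 °C in M199 + 10% FBS. Log-phase cells (2×10^6/ml) exposed 2 h at 22 °C to 1, 3, 5, 7, 10, 15 compound; DMSO at 0.1% final. Cells washed with PBS, incubated 4 h at 22 °C with MTT (2 mg/ml). Formazan dissolved in DMSO and read at 570 nm; % lysis computed, IC50 by linear regression.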
Background: Tetrazolium dyes change colour on reduction, which living cells bring about.

Data set [2] deals with Leishmania donovani. The experiment in a line: Antileishmanial activity against Leishmania donovani MHOM/IN/1983/AG83 amastigotes by Giemsa staining. The format is functional, organism-based. The method in brief:
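Peritoneal macrophages from thioglycolate-elicited exudate (~2×10^6/ml), adhered overnight on coverslips in RPMI-1640 + 10% FBS at 37 °C, 5% CO2. Infected 6 h with stationary-phase AG83 promastigotes (2×10^7/ml), washed, then exposed 24 h to 0.5, 1, 3, 5, 10 compound. Methanol-fixed, Giemsa-stained; amastigotes per 200 macrophages counted against untreated controls.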

The nature of data set [3]: Toxicity against golden Syrian hamster peritoneal macrophages. It counts as cell-based, Mesocricetus auratus. Particulars: macrophage.
Data set [4] deals with Leishmania donovani. The experiment in a line: Antileishmanial activity against Leishmania donovani MHOM/IN/1983/AG83 promastigotes infected ip dosed BALB/c mouse assessed as reduction in spleen parasite burden administered two times per week for 4 weeks relative to control. It counts as functional. On the set-up: scale not given: the % may be the effect or the level left. Summed up: (§1)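 BALB/c mice (4-6 weeks) were infected iv with 2 × 10^7 freshly transformed promastigotes. One month later, groups were dosed ip in 0.2% Tween 80 in PBS (0.02 M), twice weekly for one month (8 doses); controls got vehicle only. Mice were killed one month post-treatment and spleen and liver were weighed. Parasite load came from Giemsa impression smears as organ weight (mg) × amastigotes per cell nucleus × 2 × 10^5. Values are mean ± S.E. of 5 mice; unpaired t-test.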

Data set [5] has as its system Leishmania donovani. As to the kind of experiment: Antileishmanial activity against Leishmania donovani MHOM/IN/1983/AG83 promastigotes infected ip dosed BALB/c mouse assessed as reduction in liver parasite burden administered two times per week for 4 weeks relative to control. The format is functional. The arrangement: scale not given: the % may be the effect or the level left. The method in brief: as §1

For data set [6], the system named is Leishmania donovani. As to the kind of experiment: Antileishmanial activity against Leishmania donovani MHOM/IN/1983/AG83 promastigotes infected BALB/c mouse assessed as liver weight at 12.5 mg/kg, ip administered two times per week for 4 weeks. It counts as functional. Particulars: route intraperitoneal. Summed up:
as §1

For data set [7], the system named is Leishmania donovani. As to the kind of experiment: Antileishmanial activity against Leishmania donovani MHOM/IN/1983/AG83 promastigotes infected BALB/c mouse assessed as spleen weight at 12.5 mg/kg, ip administered two times per week for 4 weeks. It counts as functional. Particulars: route intraperitoneal. Summed up:
as §1

In the case of `O=c1ccc2cccc3c2n1CCO3` [OXAZINOQUINOLONE], the results for the half-inhibitory concentration (IC50) in the data set on Leishmania donovani [1] and in the data set on Leishmania donovani [2] were 16.5 µg/mL (≈ 88.1 µM) and 14 µg/mL (≈ 74.8 µM), respectively. Also, the Activity in data set [3] was more than 220 µg/mL.
The matching figures for `N=C(N)c1ccc(OCCCCCOc2ccc(C(=N)N)cc2)cc1` [PENTAMIDINE]: 2.1 µg/mL (≈ 6.17 µM), 2.8 µg/mL (≈ 8.22 µM) and more than 90 µg/mL.
For the compound `Cc1ccc2cccc(OCCCCOc3cccc4ccc(C)nc34)c2n1`, the Activity is 73.5% in the data set with Leishmania donovani [4]; 78% in the data set on Leishmania donovani [5]; 1125 mg with Leishmania donovani [6]; 190 mg in the data set on Leishmania donovani [7]; more than 90 µg/mL in data set [3]. Further, the IC50 stood at 3.2 µg/mL (≈ 8.59 µM) in the data set on Leishmania donovani [1] and 2.7 µg/mL (≈ 7.25 µM) with Leishmania donovani [2].
With `c1cnc2c(OCOc3cccc4cccnc34)cccc2c1`, the Activity in the data set on Leishmania donovani [4] is 89%; in the data set with Leishmania donovani [5], 92%; in the data set on Leishmania donovani [6] it was 980 mg; in the data set with Leishmania donovani [7], 110 mg; in data set [3], more than 85 µg/mL. In addition, the 50% inhibitory concentration (IC50) in the data set on Leishmania donovani [1] was determined as 2.4 µg/mL (≈ 7.94 µM); in the data set on Leishmania donovani [2] it was 2.3 µg/mL (≈ 7.61 µM).
With `Cc1ccc2cccc(OCCCCCOc3cccc4ccc(C)nc34)c2n1`, the Activity in the data set on Leishmania donovani [4] is 82%; in the data set with Leishmania donovani [5], 88.5%; in the data set on Leishmania donovani [6], 1020 mg; in the data set with Leishmania donovani [7], 135 mg; in data set [3], more than 85 µg/mL. Moreover, the IC50 with Leishmania donovani [1] came to 2.8 µg/mL (≈ 7.24 µM); with Leishmania donovani [2], 2.4 µg/mL (≈ 6.21 µM).
In the case of `C[C@@H]1[C@H](O)[C@@H](C)/C=C/C=C/C=C/C=C/C=C/C=C/C=C/[C@H](O[C@@H]2O[C@H](C)[C@@H](O)[C@H](N)[C@@H]2O)C[C@@H]2O[C@](O)(C[C@@H](O)C[C@@H](O)[C@H](O)CC[C@@H](O)C[C@@H](O)CC(=O)O[C@H]1C)C[C@H](O)[C@H]2C(=O)O` [AMPHOTERICIN B], the IC50 with Leishmania donovani [1] turned out to be 0.16 µg/mL (≈ 0.173 µM); in the data set with Leishmania donovani [2] it was 0.1 µg/mL (≈ 0.108 µM). In addition, the Activity in data set [3] is more than 4 µg/mL.
The matching figures for `Cc1ccc2cccc(OCCCOc3cccc4ccc(C)nc34)c2n1`: 13.5 µg/mL (≈ 37.7 µM), 10 µg/mL (≈ 27.9 µM) and more than 200 µg/mL.
Take `Cc1ccc2cccc(OCOc3cccc4ccc(C)nc34)c2n1`: the Activity was 1205 mg in the data set on Leishmania donovani [6], 232 mg with Leishmania donovani [7] and more than 100 µg/mL in data set [3]. Also, the IC50 in the data set with Leishmania donovani [1] is 3.4 µg/mL (≈ 10.3 µM); in the data set with Leishmania donovani [2] it was 2.9 µg/mL (≈ 8.78 µM).

As usually defined, the IC50 is the concentration that inhibits the measured activity by half.

The record behind these values is ChEMBL document CHEMBL1153864, “Phase transfer catalyzed synthesis of bis-quinolines: antileishmanial activity in experimental visceral leishmaniasis and in vitro antibacterial evaluation” (Eur J Med Chem, 2009).
